Results reported in article PMC7970147 (Heliyon, 2021).

Assays:
DsOBP69a = target: T1, DsOBP69a (Drosophila suzukii, UniProt A0AB39ZGK5); assay: Fluorescence competition binding assay with bis-ANS, recombinant DsOBP69a; details: for binding to DsOBP69a (in words): fluorescence competition binding assay
T1 sequence (A0AB39ZGK5 25-148): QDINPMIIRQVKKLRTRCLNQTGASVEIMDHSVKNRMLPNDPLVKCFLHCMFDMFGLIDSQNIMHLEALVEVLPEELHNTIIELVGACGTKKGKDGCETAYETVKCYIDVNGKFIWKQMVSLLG
In short: (§1)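 Recombinant D. suzukii OBP expressed in E. coli BL21(DE3) (pET-30a), recovered from inclusion bodies in 8 M urea, Ni-NTA purified, refolded and dialysed into 50 mM Tris-HCl pH 7.4. Protein (2 μmol L−1 final) plus bis-ANS was titrated with ligand (1 mmol L−1 methanol stock). Excitation was 295 nm, with a 300–550 nm scan. Ki = IC50/(1+[bis-ANS]/Kbis-ANS), with Kbis-ANS from a Scatchard plot.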

DsOBP76a = target: T2, DsOBP76a (Drosophila suzukii, UniProt A0AB39ZCT4); assay: Fluorescence competition binding assay with bis-ANS, recombinant DsOBP76a; details: for binding to DsOBP76a (in words): fluorescence competition binding assay
T2 sequence (A0AB39ZCT4 30-153): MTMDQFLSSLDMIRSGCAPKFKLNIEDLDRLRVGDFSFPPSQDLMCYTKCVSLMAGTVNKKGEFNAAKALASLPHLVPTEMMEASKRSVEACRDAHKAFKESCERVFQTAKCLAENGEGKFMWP
In short: as §1

DsOBP59h = details: ref Li et al., 2019; cited from earlier work
DmOBP69a = details: ref Bentzur et al., 2018; cited from earlier work
DmOBP76a = details: ref Billeter and Levine, 2015; cited from earlier work
OBP28a = details: ref Gonzalez et al., 2019; cited from earlier work

Kd (DsOBP69a) | Kd (DsOBP76a) | binding to DsOBP69a (in words) (DsOBP69a) | binding to DsOBP76a (in words) (DsOBP76a) | SMILES | affinity with DsOBP59h proteins (in words) (DsOBP59h) | further results
20.4 µM | 7.76 µM | – | – | O=c1ccc2ccccc2o1 [Coumarin] | high affinity | –
– | – | do not bind | do not bind | CCCCCC/C=C\CCCCCCCCCCOC(C)=O [11-cis-Vaccenyl acetate] | – | binding to DmOBP69a (in words) (DmOBP69a): bind; binding to DmOBP76a (in words) (DmOBP76a): bind
19.3 µM | – | – | – | CCCCCC/C=C\CCCCCCCCCCCCCCC [(Z)-7-Tricosene] | – | –
– | – | not affinity | not affinity | CC[N+](CC)(CC(=O)Nc1c(C)cccc1C)Cc1ccccc1 [Denatonium benzoate] | not affinity | –
23.8 µM | 24.1 µM | – | – | O=C1C[C@@H](c2ccc(O)cc2)Oc2cc(O)cc(O)c21 [Naringenin] | – | –
4.03 µM | 3.37 µM | – | – | CC(=O)/C=C/C1=C(C)CCCC1(C)C [β-Ionone] | – | affinity with OBP28a (in words) (OBP28a): strong affinity

SMILES | Kd (DsOBP69a) | Kd (DsOBP76a) | binding to DsOBP69a (in words) (DsOBP69a) | binding to DsOBP76a (in words) (DsOBP76a) | affinity with DsOBP59h proteins (in words) (DsOBP59h) | further results
COc1ccc2cc3[n+](cc2c1OC)CCc1cc2c(cc1-3)OCO2 [Berberine chloride] | 7.21 µM | 7.64 µM | – | – | high affinity | –
NC(=S)Nc1ccccc1 [N-Phenylthiourea] | – | – | not affinity | not affinity | not affinity | –
